Measurements reported in ChEMBL document CHEMBL3232778, “One-pot synthesis and radical scavenging activity of novel polyhydroxylated 3-arylcoumarins” (Eur J Med Chem, 2014).
Active and inactive are the calls of the source. No cut-off for these calls is given here.

What follows are compounds tested on Radical scavenging activity (assay: Antioxidant activity assessed as DPPH radical scavenging activity by spectrophotometry).
Format: functional
How it was run: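 DPPH• in methanol, prepared daily and kept from light; 0.5 mL test solution in methanol (4-25 µM) added to 0.5 mL of 100 µM DPPH•. Absorbance read at 518 nm at intervals until equilibrium, with a methanol blank; triplicates, five analyte concentrations. %DPPH• remaining = Af/A0×100; concentration plotted against % remaining to get the 50% scavenging value.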

Row | EC50 | SMILES
1 | 3.39 µM | O=C(O)c1cc(O)c(O)cc1-c1cc2ccc(O)c(O)c2oc1=O
2 | 4.02 µM | O=C(O)c1cc(O)c(O)cc1-c1cc2cc(Br)ccc2oc1=O
3 | 5.3 µM | O=C(O)c1cc(O)c(O)cc1-c1cc2cc(O)c(O)cc2oc1=O
4 | 9.48 µM | O=C(O)/C=C/c1ccc(O)c(O)c1 [CAFFEIC ACID]
5 | 4.09 µM | O=C(O)c1cc(O)c(O)cc1-c1cc2cccc(O)c2oc1=O
6 | 6.86 µM | O=C(O)c1cc(O)c(O)cc1-c1cc2c(O)cccc2oc1=O
7 | 3.17 µM | O=C(O)c1cc(O)c(O)cc1-c1cc2cc(O)ccc2oc1=O
8 | 6.02 µM | O=C(O)c1cc(O)c(O)cc1-c1cc2ccc(O)cc2oc1=O
9 | 5.14 µM | O=C(O)c1cc(O)c(O)cc1-c1cc2ccccc2oc1=O
10 | 9.34 µM | Cc1c(C)c2c(c(C)c1O)CCC(C)(C(=O)O)O2 (stereo not given) [TROLOX]
11 | 8.83 µM | O=C(O)c1ccc(O)c(O)c1 [PROTOCATECHUIC ACID]
12 | 3.59 µM | O=C(O)c1ccccc1-c1cc2ccc(O)c(O)c2oc1=O
13 | 5.32 µM | O=C(O)c1ccccc1-c1cc2cc(O)c(O)cc2oc1=O

Row | SMILES | EC50
14 | O=C(O)c1cc(O)c(O)c(O)c1 [GALLIC ACID] | 5.34 µM

These compounds were tested on Radical scavenging activity (assay: Antioxidant activity assessed as DPPH radical scavenging activity up to 100 uM by spectrophotometry).
Format: functional

Row | SMILES | Activity
15 | O=C(O)c1ccccc1-c1cc2ccc(O)cc2oc1=O | inactive
16 | O=C(O)c1ccccc1-c1cc2c(O)cccc2oc1=O | inactive
17 | O=C(O)c1ccccc1-c1cc2cc(Br)ccc2oc1=O | inactive
18 | O=C(O)c1ccccc1-c1cc2ccccc2oc1=O | inactive
19 | O=C(O)c1ccccc1-c1cc2cc(O)ccc2oc1=O | inactive
20 | O=C(O)c1ccccc1-c1cc2cccc(O)c2oc1=O | inactive
